Test results published in ChEMBL document CHEMBL1145336, “1-aryl-3-(4-pyridine-2-ylpiperazin-1-yl)propan-1-one oximes as potent dopamine D4 receptor agonists for the treatment of erectile dysfunction” (J Med Chem, 2006).
pEC50, pIC50, pKi: −log10 of the molar value. Activity calls are given as the source filed them. The rule behind the calls is not given here.

Assays:
D(2) dopamine receptor [1] = molecular target: T1, D(2) dopamine receptor (Homo sapiens, UniProt P14416); test: Antagonist activity at human recombinant D2 receptor expressed in HEK293 cells by FLIPR assay; assay type: functional, cell-based
Rattus norvegicus [2] = test: Volume of distribution in rat at 1 mg/kg, sc; assay type: ADME, organism-based; design: dose 1 mg/kg, route subcutaneous; details: in vivo
Summary of the method: (§1)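 Pharmacokinetics in rat and dog after a 1 mg/kg dose given subcutaneously or orally. Oral bioavailability (F, %), volume of distribution (Vβ, L/kg) and half-life (T1/2, h) were determined.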

[3] = Bioavailability in rat at 1 mg/kg, sc; assay type: ADME, organism-based; details: in vivo; summary of the method: as §1
Canis familiaris = test: Volume of distribution in dog at 1 mg/kg, sc; assay type: ADME, organism-based, Canis lupus familiaris; design: dose 1 mg/kg, route subcutaneous; details: in vivo; summary of the method: as §1
[4] = Bioavailability in rat at 1 mg/kg, po; assay type: ADME, organism-based; details: in vivo; summary of the method: as §1
D(2) dopamine receptor [5] = molecular target: T1, D(2) dopamine receptor; test: Agonist activity at human recombinant D2 receptor expressed in HEK293 cells by FLIPR assay; assay type: functional, cell-based
Summary of the method: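 Calcium flux (FLIPR) in HEK-293 cells coexpressing recombinant human D2L with chimeric Gqo5. Efficacy is the maximal response relative to 10 µM dopamine (100%). EC50 is the concentration giving half-maximal stimulation. Values are means (SEM, n ≥ 3).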

D(2) dopamine receptor [6] = molecular target: T1, D(2) dopamine receptor; test: Displacement of [125I]PIPAT from human recombinant D2L receptor expressed in HEK293 cells
D(4) dopamine receptor [7] = molecular target: T2, D(4) dopamine receptor (Homo sapiens, UniProt P21917); test: Activity at human recombinant D4.4 receptor expressed in HEK293 cells by FLIPR assay; assay type: functional, cell-based
T2 sequence (P21917 whole entry): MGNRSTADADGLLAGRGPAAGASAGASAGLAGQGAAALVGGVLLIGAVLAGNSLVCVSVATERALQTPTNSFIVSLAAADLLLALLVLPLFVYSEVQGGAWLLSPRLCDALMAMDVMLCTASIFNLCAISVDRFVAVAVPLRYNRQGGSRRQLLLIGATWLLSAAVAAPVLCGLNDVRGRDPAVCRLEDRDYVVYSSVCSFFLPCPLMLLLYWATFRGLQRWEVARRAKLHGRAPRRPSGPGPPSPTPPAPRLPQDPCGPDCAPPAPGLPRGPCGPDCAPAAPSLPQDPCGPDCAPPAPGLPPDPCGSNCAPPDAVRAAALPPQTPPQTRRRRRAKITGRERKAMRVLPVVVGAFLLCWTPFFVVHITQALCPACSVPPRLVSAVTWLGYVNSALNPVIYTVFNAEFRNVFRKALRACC

D(4) dopamine receptor [8] = molecular target: T2, D(4) dopamine receptor; test: Displacement of [3H]A-369508 from human recombinant D4.4 receptor expressed in HEK293 cell membrane; assay type: cell membranes
Summary of the method: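 Competition binding against the D4-selective agonist radioligand [3H]-A-369508, using membranes from HEK-293 cells engineered to express human D4.4. Mean values (SEM, n ≥ 4).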

[9] = Half life in rat at 1 mg/kg, sc; assay type: ADME, organism-based; design: dose 1 mg/kg, route subcutaneous; details: in vivo; summary of the method: as §1
[10] = Bioavailability in dog at 1 mg/kg, po; assay type: ADME, organism-based, Canis lupus familiaris; details: in vivo; summary of the method: as §1
Rattus norvegicus [11] = test: Activity against penile erection in Wistar rat at 0.3 umol/kg, sc; assay type: functional
Summary of the method: (§2)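 Male Wistar rats, dosed subcutaneously, were weighed and adapted to a red-lit testing room for 60 min; experiments ran between 9:00 a.m. and 3:00 p.m. Erections were counted by direct observation for 60 min after dosing. The share of animals with one or more erections was reported as incidence (percent), n = 8-30 rats.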

Rattus norvegicus [12] = test: Activity against penile erection in Wistar rat at 0.1 umol/kg, sc; assay type: functional; summary of the method: as §2
[13] = Half life in dog at 1 mg/kg, po; assay type: ADME, organism-based, Canis lupus familiaris; design: dose 1 mg/kg, route oral; details: in vivo; summary of the method: as §1
Rattus norvegicus [14] = test: Activity against penile erection in Wistar rat at 1.0 umol/kg, sc; assay type: functional; summary of the method: as §2
[15] = molecular target: D(4) dopamine receptor (Homo sapiens) (UniProt P21917); test: Agonist activity at human recombinant D4.4 receptor expressed in HEK293 cells by FLIPR assay relative to dopamine
Rattus norvegicus [16] = test: Inhibition of (E)-1-(4-chlorophenyl)-3-(4-pyridin-2-ylpiperazin-1-yl)propan-1-one O-methyloxime-induced erectogenic effect in Wistar rat at 3 umol/kg, ip; assay type: functional, organism-based
Rattus norvegicus [17] = test: Inhibition of (E)-1-(4-chlorophenyl)-3-(4-pyridin-2-ylpiperazin-1-yl)propan-1-one O-methyloxime-induced erectogenic effect in Wistar rat at 1 umol/kg, ip; assay type: functional, organism-based
Rattus norvegicus [18] = test: Inhibition of (E)-1-(4-chlorophenyl)-3-(4-pyridin-2-ylpiperazin-1-yl)propan-1-one O-methyloxime-induced erectogenic effect in Wistar rat at 10 umol/kg, ip; assay type: functional, organism-based

T1 sequence (P14416 whole entry): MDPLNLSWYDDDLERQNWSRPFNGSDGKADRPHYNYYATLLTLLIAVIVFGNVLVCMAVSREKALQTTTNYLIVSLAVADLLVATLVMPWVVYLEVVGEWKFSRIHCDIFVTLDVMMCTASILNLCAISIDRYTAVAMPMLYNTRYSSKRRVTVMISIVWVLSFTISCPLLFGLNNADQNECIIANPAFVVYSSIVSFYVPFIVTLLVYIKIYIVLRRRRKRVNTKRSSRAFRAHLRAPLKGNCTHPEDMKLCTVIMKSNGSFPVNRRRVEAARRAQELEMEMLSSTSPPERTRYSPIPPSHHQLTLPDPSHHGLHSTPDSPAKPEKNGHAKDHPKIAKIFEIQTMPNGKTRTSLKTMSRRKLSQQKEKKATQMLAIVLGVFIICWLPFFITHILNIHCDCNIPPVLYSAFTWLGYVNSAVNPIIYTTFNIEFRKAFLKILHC

Structure (SMILES)	pIC50 (D(2) dopamine receptor [1])	pEC50 (D(2) dopamine receptor [5])	pKi (D(2) dopamine receptor [6])	pEC50 (D(4) dopamine receptor [7])	pKi (D(4) dopamine receptor [8])	further results
O/N=C(\CCN1CCN(c2ccccn2)CC1)c1ccccc1	< 5.00	< 5.00	6.59	8.36	7.60	Vbeta (Rattus norvegicus [2]): 1 L/kg; bioavailability [3]: 68.1%; Vbeta (Canis familiaris): 1.8 L/kg; bioavailability [4]: 0%; half-life [9]: 0.8 h; bioavailability [10]: 0%; Activity (Rattus norvegicus [11]): 60%
CO/N=C(/CCN1CCN(c2ccccn2)CC1)c1cccc(F)c1	< 5.00	< 5.00	7.33	7.22	8.19	
CO/N=C(/c1ccc(Cl)cc1)C(O)CN1CCN(c2ccccn2)CC1 (stereo unspecified)	< 5.00	< 5.00	6.43	7.65	6.82	
CO/N=C(/CCN1CCN(c2ccccn2)CC1)c1ccc(Cl)c(C)c1	< 5.00	< 5.00	7.22	7.01	7.94	
CO/N=C(/CCN1CCC(c2ccccn2)CC1)c1ccc(Cl)cc1	< 5.00	< 5.00	7.71	< 5.00	7.05	
CN1CCc2cccc3c2[C@H]1Cc1ccc(O)c(O)c1-3 [APOMORPHINE]						Activity (Rattus norvegicus [12]): 85%
CO/N=C(\CCN1CCN(c2ccccn2)CC1)c1cccc(C)c1	< 5.00	< 5.00	7.16	7.56	8.10	
CO/N=C(\CCN1CCN(c2ccccn2)CC1)c1ccc(F)c(Cl)c1	< 5.00	< 5.00	6.77	6.83	7.15	half-life [13]: 6.1 h; Vbeta (Rattus norvegicus [2]): 8.2 L/kg; Vbeta (Canis familiaris): 3.8 L/kg; bioavailability [4]: 18.6%; Activity (Rattus norvegicus [14]): 85%; bioavailability [10]: 42.9%
CO/N=C(/CCN1CCN(c2ccccn2)CC1)c1ccc(F)cc1	< 5.00	< 5.00	6.66	7.87	7.27	
CO/N=C(\CCN1CCN(c2ccccn2)CC1)c1ccc(F)cc1	< 5.00	< 5.00	6.77	7.31	7.85	Activity (Rattus norvegicus [11]): 50%
CO/N=C(/CCN1CCN(c2ccccn2)CC1)c1cccc(C#N)c1	< 5.00	< 5.00	6.90	7.56	7.70	
CO/N=C(/CCCN1CCN(c2ccccn2)CC1)c1ccc(F)cc1	< 5.00	6.44		7.47		Efficacy [15]: 65%
CO/N=C(/CCN1CCN(c2ccccn2)CC1)c1cccnc1	< 5.00	< 5.00	5.74	7.48	6.89	
CO/N=C(\CCN1CCC(c2ccccn2)CC1)c1ccc(Cl)cc1	< 5.00	< 5.00	7.60	6.71	6.87	
CO/N=C(\CN1CCN(c2ccccn2)CC1)c1ccc(F)cc1	< 5.00	< 5.00	5.60	7.36	5.69	Activity (Rattus norvegicus [11]): 77%
CO/N=C(\c1ccc(Cl)cc1)C(O)CN1CCN(c2ccccn2)CC1 (stereo unspecified)	< 5.00	< 5.00	6.00	7.34	6.95	
CO/N=C(\CCN1CCN(c2ccccn2)CC1)c1cccc(F)c1	< 5.00	< 5.00	7.00	7.35	7.86	
CN1CCN(C2=Nc3cc(Cl)ccc3Nc3ccccc32)CC1						Activity (Rattus norvegicus [16]): Active
CO/N=C(/CCN1CCN(c2ccccn2)CC1)c1cc(F)cc(F)c1	< 5.00	< 5.00	6.65	7.33	8.20	
O=C(CCCN1CCC(O)(c2ccc(Cl)cc2)CC1)c1ccc(F)cc1						Activity (Rattus norvegicus [17]): Active

Structure (SMILES)	pIC50 (D(2) dopamine receptor [1])	pEC50 (D(2) dopamine receptor [5])	pKi (D(2) dopamine receptor [6])	pEC50 (D(4) dopamine receptor [7])	pKi (D(4) dopamine receptor [8])	further results
CO/N=C(\CCN1CCN(c2ccccn2)CC1)c1ccccc1C	< 5.00	< 5.00	6.95	7.13	7.94	
CO/N=C(/CCN1CCN(c2ccccn2)CC1)c1cccc(C)c1	< 5.00	< 5.00	7.17	7.21	7.49	
CO/N=C(/c1ccc(Cl)cc1)C(CNOC)CN1CCN(c2ccccn2)CC1 (stereo unspecified)	< 5.00	< 5.00	6.79	6.69	6.92	
N#CCO/N=C(\CCN1CCN(c2ccccn2)CC1)c1ccccc1	< 5.00	< 5.00	6.85	7.48	7.06	
CO/N=C(\CCN1CCN(c2ccccn2)CC1)c1cc(F)cc(F)c1	< 5.00	< 5.00	6.88	7.43	6.96	Activity (Rattus norvegicus [12]): 68%
CO/N=C(\CCN1CCN(c2ccccn2)CC1)c1ccccc1	< 5.00	< 5.00	6.76	7.49	7.64	Activity (Rattus norvegicus [12]): 77%
CO/N=C(\CCN1CCN(c2ccccn2)CC1C)c1ccc(Cl)cc1 (stereo unspecified)	< 5.00	< 5.00	7.12	6.48	7.17	
CCO/N=C(\CCN1CCN(c2ccccn2)CC1)c1ccccc1	< 5.00	< 5.00	6.89	7.55	7.42	Activity (Rattus norvegicus [11]): 55%
Cc1cccc(C(=O)NCN2CCN(c3ccccc3C#N)CC2)c1 [PD-168,077]	< 5.00	< 5.00				Activity (Rattus norvegicus [11]): 79%
O=c1[nH]c2ccccc2n1CCCN1CCC(n2c(=O)[nH]c3cc(Cl)ccc32)CC1						Activity (Rattus norvegicus [18]): inactive
CO/N=C(\CCN1CCN(c2ccccn2)CC1)c1ccc(Cl)c(Cl)c1	< 5.00	< 5.00	7.19	6.27	8.19	Activity (Rattus norvegicus [11]): 76%
O/N=C(/CCN1CCN(c2ccccn2)CC1)c1cc(F)cc(F)c1	< 5.00	< 5.00		7.76		
CCO/N=C(\CCN1CCN(c2nccs2)CC1)c1ccccc1	< 5.00	< 5.00	6.59	7.09	6.77	
CO/N=C(\CCN1CCN(c2ccccn2)CC1)c1cccc(Cl)c1	< 5.00	< 5.00	7.01	7.05	7.87	
CO/N=C(\CCN1CCN(c2ccccn2)CC1)c1ccc(C)c(C)c1	< 5.00	< 5.00	6.86	6.97	7.56	Activity (Rattus norvegicus [12]): 68%
O/N=C(/CCCN1CCN(c2ccccn2)CC1)c1ccc(F)cc1	< 5.00	< 5.00		7.23		
CCO/N=C1/c2ccccc2CCC1CN1CCN(c2ccccn2)CC1 (stereo unspecified)	< 5.00	< 5.00		5.32		
CO/N=C(/CCN1CCN(c2ccccn2)CC1)c1cccc(Cl)c1	< 5.00	< 5.00		6.95		
O/N=C(\CCN1CCN(c2ccccn2)CC1)c1cc(F)cc(F)c1	< 5.00	< 5.00		7.71		
CO/N=C(/c1ccc(Cl)cc1)C(C)CN1CCN(c2ccccn2)CC1 (stereo unspecified)	< 5.00	< 5.00	6.84	6.34	6.46	
